# Experimental data from ChEMBL document CHEMBL3739303, “Targeting the Src Homology 2 (SH2) Domain of Signal Transducer and Activator of Transcription 6 (STAT6) with Cell-Permeable, Phosphatase-Stable Phosphopeptide Mimics Potently Inhibits Tyr641 Phosphorylation and Transcriptional Activity” (J Med Chem, 2015).
# Activity calls are given as the source filed them. The rule behind the calls is not given here.
# Assays:
# [1] = target: T1, Signal transducer and activator of transcription 6 (Homo sapiens) (UniProt P42226); test: Inhibition of IL-13-stimulated STAT6 SH2 domain phosphorylation in human Beas-2B cells assessed as inhibition of CCL26 mRNA expression at 100 nM preincubated for 2 hrs followed by stimulation with IL-13 for 24 hrs by RT-PCR analysis relative to control
# T1 sequence (whole entry): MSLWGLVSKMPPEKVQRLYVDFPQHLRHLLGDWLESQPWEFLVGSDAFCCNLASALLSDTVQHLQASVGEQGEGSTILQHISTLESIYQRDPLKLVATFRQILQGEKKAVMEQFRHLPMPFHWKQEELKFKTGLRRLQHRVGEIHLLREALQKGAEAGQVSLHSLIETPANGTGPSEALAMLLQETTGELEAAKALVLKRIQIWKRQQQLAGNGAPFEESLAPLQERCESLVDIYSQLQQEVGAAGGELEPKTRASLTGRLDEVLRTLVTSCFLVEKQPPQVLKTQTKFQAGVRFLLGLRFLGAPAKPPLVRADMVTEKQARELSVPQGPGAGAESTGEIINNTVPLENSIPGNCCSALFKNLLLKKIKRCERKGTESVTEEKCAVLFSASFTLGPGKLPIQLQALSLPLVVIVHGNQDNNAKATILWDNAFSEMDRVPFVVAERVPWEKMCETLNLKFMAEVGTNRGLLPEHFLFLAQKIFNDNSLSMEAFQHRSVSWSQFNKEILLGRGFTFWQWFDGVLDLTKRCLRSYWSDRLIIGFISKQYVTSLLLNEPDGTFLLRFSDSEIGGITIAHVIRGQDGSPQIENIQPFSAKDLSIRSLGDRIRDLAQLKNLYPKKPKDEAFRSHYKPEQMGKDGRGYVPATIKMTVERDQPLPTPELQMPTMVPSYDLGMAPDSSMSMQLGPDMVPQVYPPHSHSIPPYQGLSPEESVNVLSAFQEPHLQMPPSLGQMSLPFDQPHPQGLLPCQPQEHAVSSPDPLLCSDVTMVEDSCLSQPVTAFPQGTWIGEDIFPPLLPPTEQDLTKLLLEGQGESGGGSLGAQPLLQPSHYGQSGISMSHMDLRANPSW
# [2] = target: RAC-alpha serine/threonine-protein kinase (Homo sapiens) (UniProt P31749); test: Inhibition of EGF-induced AKT phosphorylation at S473 in human MDA-MB-468 cells at 5 uM incubated for 2 hrs followed by stimulation with EGF for 1 hr by Western blot assay; type: cell-based
# [3] = target: T1, Signal transducer and activator of transcription 6 (Homo sapiens); test: Inhibition of IL4-stimulated STAT6 phosphorylation at tyrosine 641 in human Beas-2B cells at 0.025 to 5 uM incubated for 2 hrs followed by stimulation with IL4 for 1 hr by Western blot assay; type: cell-based
# Outline: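 Beas-2B seeded at 3.0 × 10^5 cells/well the day before; prodrugs from DMSO stocks added to final concentrations for 2 h, then IL-4 (2 ng/mL) for 1 h. PBS-washed cells lysed with PMSF, protein by modified Lowry; blots blocked in 3% BSA/TBST, probed for pSTAT6 (Tyr641), stripped and reprobed for total STAT6; ECL on X-ray film.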
# Mus musculus = species: Mus musculus; test: Inhibition of IL2-induced STAT5 phosphorylation at Y694 in CD4+ T lymphocytes isolated from C57BL/6J mouse at 0.5 to 5 uM preincubated for 2 hrs followed by activation with plate-bound anti-CD3/anti-CD28 and IL2 for 15 mins by Western blot analysis; type: cell-based
# Outline: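 CD4+ T cells from C57BL/6J mice, sorted by AutoMACS; activated 15 min with plate-bound anti-CD3 and/or anti-CD28 with IL-2, IL-6 or IL-4; lysed with protease inhibitors plus 10 mM NaF and 1 mM Na3VO4; Bradford-normalised immunoblots for pSTAT1 (Tyr701), pSTAT5 (Tyr694), pSTAT6 (Tyr641) and total STATs.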
# [4] = Cytotoxicity against human BEAS2B cells assessed as cell viability after 72 hrs by MTS assay; type: cell-based; details: beas-2b
# Outline: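 Beas-2B seeded at 2000 cells/well; 10 mM DMSO stocks serially diluted in DMSO and equal amounts added to cultures; 72 h at 37 °C; medium replaced by 1:5 MTS/PBS, 1 h further incubation; viable cells read as optical density at 490 nm.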
# [5] = target: Signal transducer and activator of transcription 3 (Mus musculus) (UniProt P42227); test: Inhibition of IL6-induced STAT3 phosphorylation at S727 in CD4+ T lymphocytes isolated from C57BL/6J mouse preincubated for 2 hrs followed by activation with plate-bound anti-CD3/anti-CD28 for 15 mins by Western blot analysis
# [6] = target: T1, Signal transducer and activator of transcription 6 (Homo sapiens); test: Inhibition of IL-13-stimulated STAT6 SH2 domain phosphorylation in human Beas-2B cells assessed as inhibition of CCL26 mRNA expression preincubated for 2 hrs followed by stimulation with IL-13 for 24 hrs by RT-PCR analysis
# Signal transducer and activator of transcription 3 (Mus musculus), sequence (P42227 whole entry, the tested form may be a part): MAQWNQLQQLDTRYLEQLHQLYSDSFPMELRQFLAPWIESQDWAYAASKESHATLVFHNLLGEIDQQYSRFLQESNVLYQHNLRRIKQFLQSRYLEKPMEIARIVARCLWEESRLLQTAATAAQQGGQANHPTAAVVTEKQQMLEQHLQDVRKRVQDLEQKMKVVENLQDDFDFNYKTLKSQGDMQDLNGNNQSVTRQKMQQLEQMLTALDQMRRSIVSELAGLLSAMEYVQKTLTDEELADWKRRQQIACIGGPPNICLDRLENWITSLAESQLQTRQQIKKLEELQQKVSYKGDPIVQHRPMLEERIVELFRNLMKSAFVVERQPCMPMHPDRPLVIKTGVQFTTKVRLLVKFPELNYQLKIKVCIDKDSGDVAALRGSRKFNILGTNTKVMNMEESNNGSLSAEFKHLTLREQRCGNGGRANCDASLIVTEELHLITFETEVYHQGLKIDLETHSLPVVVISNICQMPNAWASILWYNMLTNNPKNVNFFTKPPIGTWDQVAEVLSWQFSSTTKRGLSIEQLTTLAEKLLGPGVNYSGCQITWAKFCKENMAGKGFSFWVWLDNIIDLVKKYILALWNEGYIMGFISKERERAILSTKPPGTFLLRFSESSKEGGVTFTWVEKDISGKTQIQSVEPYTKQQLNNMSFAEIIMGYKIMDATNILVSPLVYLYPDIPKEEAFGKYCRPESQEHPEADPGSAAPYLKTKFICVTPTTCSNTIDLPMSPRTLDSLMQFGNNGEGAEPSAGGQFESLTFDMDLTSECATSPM
# RAC-alpha serine/threonine-protein kinase (Homo sapiens), sequence (P31749 whole entry): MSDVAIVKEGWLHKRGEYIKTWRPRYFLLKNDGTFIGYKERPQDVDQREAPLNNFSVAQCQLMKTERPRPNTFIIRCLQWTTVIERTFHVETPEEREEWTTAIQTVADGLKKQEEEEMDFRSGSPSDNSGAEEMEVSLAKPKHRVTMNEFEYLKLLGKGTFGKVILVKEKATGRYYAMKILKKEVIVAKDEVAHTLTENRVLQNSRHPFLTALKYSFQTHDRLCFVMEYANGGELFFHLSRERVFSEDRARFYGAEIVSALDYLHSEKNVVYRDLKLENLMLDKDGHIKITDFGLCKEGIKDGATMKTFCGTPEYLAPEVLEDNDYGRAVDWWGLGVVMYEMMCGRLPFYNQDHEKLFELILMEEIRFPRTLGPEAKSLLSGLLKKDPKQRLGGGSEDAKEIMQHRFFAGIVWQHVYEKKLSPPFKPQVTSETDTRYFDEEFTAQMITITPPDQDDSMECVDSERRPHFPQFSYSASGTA
smiles,measurement,setting,value
C/C(=C\C(=O)N[C@H](C(=O)N1CCC[C@H]1C(=O)N(C)c1ccccc1)C(C)(C)C)c1ccc(C(F)(F)P(=O)(OCOC(=O)C(C)(C)C)OCOC(=O)C(C)(C)C)cc1,inhibition,[1],> 50%
same,inhibition,[2],Active
same,inhibition,[3],Active
same,inhibition,Mus musculus,Active
same,Activity,[4],Non-toxic
same,inhibition,[5],inactive
same,inhibition,[6],Dose-dependent effect
